# Experimental data as given in ChEMBL document CHEMBL1255406, “Production of a class II two-component lantibiotic of Streptococcus pneumoniae using the class I nisin synthetic machinery and leader sequence” (2010).
# Activity calls are given as the source filed them. The rule behind the calls is not given here. Peptide text beside a SMILES is read from it.
# How the values were obtained:
# Micrococcus flavus [1] = assay: Antimicrobial activity against Micrococcus flavus assessed as growth inhibition; assay type: functional
# How it was run: (§1)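 Broth microdilution MIC in GM17 in 96-well plates. Overnight M. flavus culture diluted 1:50 and grown to OD600 0.2, then 150 µl culture mixed with 50 µl medium containing serial peptide concentrations. Incubated overnight at a temperature suited to the strain (M. flavus grown at 30°C), with OD600 read every 30 min. MIC is the lowest concentration inhibiting growth, read when untreated cells reach half-maximal OD. At least triplicate.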
# Micrococcus flavus [2] = assay: Antimicrobial activity against Micrococcus flavus assessed as growth inhibition in presence of trypsin; assay type: functional; how it was run: as §1
# Micrococcus flavus [3] = assay: Antimicrobial activity against Micrococcus flavus assessed as growth inhibition in presence of leucine aminopeptidase; assay type: functional; how it was run: as §1
# Streptococcus pneumoniae [4] = assay: Antimicrobial activity against Streptococcus pneumoniae assessed as growth inhibition in presence of trypsin; assay type: functional, organism-based
# How it was run: (§2)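 Strains in GM17 at 37°C, diluted 1:50 from overnight and grown to OD600 0.2, then exposed to peptide dilutions. OD600 read every 30 min. MIC = lowest inhibiting concentration when untreated cells reach half-maximal OD. At least triplicate.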
# Streptococcus pneumoniae [5] = assay: Antimicrobial activity against Streptococcus pneumoniae assessed as growth inhibition in presence of leucine aminopeptidase; assay type: functional, organism-based
# How it was run: (§3)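 Leader cleaved by 30 min incubation at 37°C with leucine aminopeptidase in phosphate buffer, pH 7.4. Strains in GM17 at 37°C, diluted 1:50 from overnight and grown to OD600 0.2, then mixed with peptide dilutions. OD600 monitored every 30 min. MIC = lowest concentration inhibiting growth, read when untreated cultures reach half-maximal OD. At least triplicate.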
# Enterococcus faecalis [6] = assay: Antimicrobial activity against Enterococcus faecalis assessed as growth inhibition in presence of trypsin; assay type: functional, organism-based; how it was run: as §2
# Enterococcus faecalis [7] = assay: Antimicrobial activity against Enterococcus faecalis assessed as growth inhibition in presence of leucine aminopeptidase; assay type: functional, organism-based; how it was run: as §3
# Staphylococcus aureus [8] = assay: Antimicrobial activity against Staphylococcus aureus assessed as growth inhibition in presence of trypsin; assay type: functional, organism-based; how it was run: as §2
# Staphylococcus aureus [9] = assay: Antimicrobial activity against Staphylococcus aureus assessed as growth inhibition in presence of leucine aminopeptidase; assay type: functional, organism-based; how it was run: as §3
# Streptococcus mitis [10] = assay: Antimicrobial activity against Streptococcus mitis assessed as growth inhibition in presence of trypsin; assay type: functional, organism-based; how it was run: as §2
# Streptococcus mitis [11] = assay: Antimicrobial activity against Streptococcus mitis assessed as growth inhibition in presence of leucine aminopeptidase; assay type: functional, organism-based; how it was run: as §3
MIC (Micrococcus flavus [1]) [µM],MIC (Micrococcus flavus [2]) [µM],MIC (Micrococcus flavus [3]) [µM],Structure (SMILES),growth inhibition (GI) (Streptococcus pneumoniae [4]),growth inhibition (GI) (Streptococcus pneumoniae [5]),growth inhibition (GI) (Enterococcus faecalis [6]),growth inhibition (GI) (Enterococcus faecalis [7]),growth inhibition (GI) (Staphylococcus aureus [8]),growth inhibition (GI) (Staphylococcus aureus [9]),growth inhibition (GI) (Streptococcus mitis [10]),growth inhibition (GI) (Streptococcus mitis [11])
20,0.004,,C=C(NC(=O)[C@H](NC(=O)[C@@H](Cc1cnc[nH]1)NC(=O)[C@H](NC(=O)[C@@H](CO)NC(=O)[C@H]1CS[C@H](C)[C@@H]2NC(=O)[C@@H](C)NC(=O)[C@@H](NC(=O)[C@@H](CCCCN)NC(=O)[C@@H](CCSC)NC(=O)[C@@H](CC(N)=O)[C@H]3CS[C@H](C)[C@H](NC(=O)[C@@H](CCCCN)NC(=O)[C@H]4CS[C@H](C)[C@H](NC(=O)[C@H]5CSC[C@H](NC(=O)/C(=C/C)NC(=O)[C@H](N)[C@H](C)CC)C(=O)N[C@H]([C@H](C)CC)C(=O)NC(=C)C(=O)N[C@H](CC(C)C)C(=O)N5)C(=O)N5CCC[C@@H]5C(=O)NCC(=O)N4)C(=O)NCC(=O)N[C@H](C)C(=O)N[C@H](CC(C)C)C(=O)N[C@H](CCSC)C(=O)NCC(=O)N3)[C@@H](C)SC[C@@H](NC2=O)C(=O)N[C@H](Cc2cnc[nH]2)C(=O)N1)[C@H](C)CC)C(C)C)C(=O)N[C@H](CCCCN)C(=O)O [PRENISIN],,,,,,,,
85,10,8.5,CC[C@H](C)[C@H](NC(=O)[C@H](Cc1ccccc1)NC(=O)[C@H](CO)NC(=O)[C@H](CC(C)C)NC(=O)[C@@H](NC(=O)[C@H](C)NC(=O)[C@H](CO)NC(=O)[C@H](CS)NC(=O)[C@@H](NC(=O)[C@@H](NC(=O)[C@@H](NC(=O)[C@@H](N)CO)[C@@H](C)O)[C@@H](C)CC)[C@@H](C)CC)[C@@H](C)O)C(=O)N[C@@H](C)C(=O)N[C@@H](CO)C(=O)N[C@@H](Cc1ccc(O)cc1)C(=O)N[C@@H](CC(C)C)C(=O)NCC(=O)N[C@@H](CO)C(=O)N[C@@H](C)C(=O)N[C@@H](CCC(N)=O)C(=O)N[C@H](C(=O)N[C@@H](CCCNC(=N)N)C(=O)N[C@@H](CS)C(=O)NCC(=O)N[C@@H](CCCCN)C(=O)N[C@@H](CC(=O)O)C(=O)N[C@@H](CC(N)=O)C(=O)N[C@@H](CCCCN)C(=O)N[C@@H](CCCCN)C(=O)N[C@@H](CCCCN)C(=O)O)[C@@H](C)O (H-STIICSATLSFIASYLGSAQTRCGKDNKKK-OH),inactive,inactive,inactive,inactive,inactive,inactive,inactive,inactive

Structure (SMILES),MIC (Micrococcus flavus [1]) [µM],MIC (Micrococcus flavus [2]) [µM],MIC (Micrococcus flavus [3]) [µM],growth inhibition (GI) (Streptococcus pneumoniae [4]),growth inhibition (GI) (Streptococcus pneumoniae [5]),growth inhibition (GI) (Enterococcus faecalis [6]),growth inhibition (GI) (Enterococcus faecalis [7]),growth inhibition (GI) (Staphylococcus aureus [8]),growth inhibition (GI) (Staphylococcus aureus [9]),growth inhibition (GI) (Streptococcus mitis [10]),growth inhibition (GI) (Streptococcus mitis [11])
CC[C@H](C)[C@H](NC(=O)CNC(=O)[C@H](CO)NC(=O)[C@@H](NC(=O)[C@H](C)NC(=O)[C@H](C)NC(=O)[C@H](CO)NC(=O)[C@@H](NC(=O)[C@H](CS)NC(=O)[C@@H](NC(=O)[C@H](CCCCN)NC(=O)[C@H](CO)NC(=O)[C@H](CO)NC(=O)[C@H](C)NC(=O)[C@H](C)NC(=O)[C@H](C)NC(=O)[C@H](CO)NC(=O)[C@H](CCCCN)NC(=O)[C@H](CC(C)C)NC(=O)[C@@H](NC(=O)[C@@H](NC(=O)[C@@H]1CCCN1C(=O)[C@@H](NC(=O)[C@@H]1CCCN1C(=O)[C@@H](NC(=O)[C@@H](N)Cc1c[nH]c2ccccc12)[C@@H](C)O)[C@@H](C)O)[C@@H](C)CC)[C@@H](C)CC)C(C)C)[C@@H](C)CC)C(C)C)C(=O)NCC(=O)NCC(=O)N[C@@H](CC(C)C)C(=O)N[C@H](C(=O)N[C@@H](CO)C(=O)N[C@@H](Cc1ccc(O)cc1)C(=O)N[C@@H](CC(N)=O)C(=O)N[C@@H](CC(N)=O)C(=O)N[C@@H](CC(=O)O)C(=O)N[C@@H](CS)C(=O)N[C@@H](CC(C)C)C(=O)NCC(=O)O)C(C)C (H-WTPTPIILKSAAASSKVCISAAVSGIGGLVSYNNDCLG-OH),80,0.6,,inactive,inactive,inactive,inactive,inactive,inactive,inactive,inactive
